Measurements: ChEMBL document CHEMBL1140724, “Identification of human intestinal carboxylesterase as the primary enzyme for activation of a doxazolidine carbamate prodrug” (J Med Chem, 2008)
Blank lines part the entries; values can stand above or below the compound they belong to.

How the values were obtained:
MCF7 [1] = assay: Growth inhibition of doxorubicin-sensitive human MCF7 cells after 24 hrs in presence of human intestinal carboxylesterase relative to pentyl PABC-Doxorubicin; type: functional
[2] = Growth inhibition of human MCF7/Adr cells; type: functional, cell-based; conditions: NCI/ADR-RES
[3] = Growth inhibition of human U373MG cells containing U373IRES plasmid after 1 hr; type: functional, cell-based, U-373MG ATCC; conditions: U373 MG
Method in brief: (§1)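 U373MG glioblastoma cells (vector U373IRES, hCE1-overexpressing UhCE1, or hiCE-overexpressing UhiCE) were cultured in DMEM with 10% fetal calf serum and no antibiotics. They were exposed to graded prodrug for 1 h. Growth inhibition was measured as IC50, with points as mean ± standard deviation of six measurements.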

MCF7 [4] = assay: (§2) Growth inhibition of doxorubicin-sensitive human MCF7 cells after 24 hrs; type: functional, cell-based; conditions: MCF7, 24 h
Method in brief: (§3)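 MCF-7 or MCF-7/Adr cells in RPMI 1640 with 10% fetal calf serum were seeded and left overnight to adhere. Medium was then replaced with complete medium holding prodrug in DMSO (1% final), alone or with additive: recombinant hiCE 250 ng/mL, hCE1 2.5 µg/mL, pig liver esterase 30 µg/mL, or N-Hep G2 lysate 83.5 µg protein/mL. Exposure was 24 h, then fresh medium.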

MCF7 [5] = assay: Growth inhibition of doxorubicin-sensitive human MCF7 cells after 24 hrs in presence of human intestinal carboxylesterase; type: functional, cell-based; conditions: MCF7, 24 h; method in brief: as §3
Homo sapiens = organism: Homo sapiens; assay: Hydrolysing activity of human recombinant intestinal carboxylesterase
Method in brief: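 Recombinant baculovirus-expressed hiCE (26 µg/mL) was incubated with 50 µM prodrug in 5% DMSO with FBS/RPMI/PBS pH 7.4. Timed aliquots were quenched in equal-volume ethanol, held at -20 °C overnight and centrifuged. 1 unit = 1 µM Dox per hour; specific activity is per mg protein.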

MCF7 [6] = assay: Growth inhibition of doxorubicin-sensitive human MCF7 cells after 24 hrs in presence of N-Hep G2 lysate; type: functional, cell-based; conditions: MCF7, 24 h; method in brief: as §3
HepG2 = assay: Growth inhibition of human HepG2 cells; type: functional, cell-based
SK-HEP1 = assay: Growth inhibition of human SK-HEP-1 cells; type: functional, cell-based
[7] = Growth inhibition of doxorubicin-resistant human MCF7/Adr cells after 24 hrs; type: functional, cell-based; conditions: NCI/ADR-RES; method in brief: as §3
MCF7 [8] = assay: Growth inhibition of doxorubicin-sensitive human MCF7 cells after 24 hrs in presence of pig liver esterase relative to pentyl PABC-Doxorubicin; type: functional
MCF7 [9] = assay: Growth inhibition of doxorubicin-sensitive human MCF7 cells after 24 hrs in presence of pig liver esterase; type: functional, cell-based; conditions: MCF7, 24 h; method in brief: as §3
[10] = Growth inhibition of […] human MCF7/Adr cells after 24 hrs in presence of N-Hep G2 lysate relative to pentyl PABC-Doxorubicin; type: functional, NCI/ADR-RES
Sus scrofa = organism: Sus scrofa; assay: Hydrolysing activity of pig liver esterase assessed as doxorubicin production
[11] = Growth inhibition of human N-HepG2 cells; type: functional, cell-based
MCF7 [12] = assay: Growth inhibition of human MCF7 cells; type: functional, cell-based
MCF7 [13] = assay: as §2; type: functional; method in brief: as §3
[14] = Growth inhibition of rat H9c2(2-1) cells; type: functional
MCF7 [15] = assay: Growth inhibition of doxorubicin-sensitive human MCF7 cells after 24 hrs in presence of N-Hep G2 lysate relative to pentyl PABC-Doxorubicin; type: functional
[16] = Growth inhibition of […] human MCF7/Adr cells after 24 hrs in presence of N-Hep G2 lysate; type: functional, cell-based; conditions: NCI/ADR-RES; method in brief: as §3
[17] = Growth inhibition of […] human MCF7/Adr cells after 24 hrs in presence of human intestinal carboxylesterase; type: functional, cell-based; conditions: NCI/ADR-RES; method in brief: as §3
[18] = Growth inhibition of human U373MG cells containing UhiCE expressing plasmid after 1 hr relative to pentyl PABC-Doxorubicin; type: functional, U-373MG ATCC
Method in brief: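 UhiCE cells were preincubated 2 h with 10 µM benzil, a membrane-permeable CE inhibitor, before 1 h prodrug exposure. IC50 was compared with prodrug alone, using means of six measurements.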

[19] = Growth inhibition of human U373MG cells containing UhCE1 expressing plasmid after 1 hr; type: functional, cell-based, U-373MG ATCC; conditions: U373 MG; method in brief: as §1
[20] = Growth inhibition of doxorubicin-resistant human MCF7/Adr cells after 24 hrs in presence of human intestinal carboxylesterase; type: functional, NCI/ADR-RES; method in brief: as §3
[21] = Growth inhibition of […] human MCF7/Adr cells after 24 hrs in presence of human intestinal carboxylesterase relative to pentyl PABC-Doxorubicin; type: functional, NCI/ADR-RES
[22] = Growth inhibition of human U373IRES cells after 1 hr; type: functional, U-373MG ATCC; method in brief: as §1
[23] = Growth inhibition of human U373MG cells containing UhiCE expressing plasmid after 1 hr; type: functional, cell-based, U-373MG ATCC; conditions: U373 MG; method in brief: as §1
[24] = Growth inhibition of human MCF7/Adr cells after 24 hrs in presence of human carboxylesterase 1; conditions: NCI/ADR-RES
[25] = Growth inhibition of […] human MCF7/Adr cells after 24 hrs in presence of human carboxylesterase 1 relative to pentyl PABC-Doxorubicin; type: functional, NCI/ADR-RES
MCF7 [26] = assay: Growth inhibition of doxorubicin-sensitive human MCF7 cells after 24 hrs in presence of human carboxylesterase 1 relative to pentyl PABC-Doxorubicin; type: functional
MCF7 [27] = assay: Growth inhibition of doxorubicin-sensitive human MCF7 cells after 24 hrs in presence of human carboxylesterase 1; type: functional, cell-based; conditions: MCF7, 24 h; method in brief: as §3

IC50 (MCF7 [4]): > 1000 nM
IC50 (MCF7 [5]): 15.8 nM
Activity (Homo sapiens): 0.065 µM/h
IC50 (MCF7 [6]): 251 nM
IC50 (HepG2): 50.1 nM
IC50 (SK-HEP1): 1000 nM
IC50 (MCF7 [9]): 3.98 nM
Activity (Sus scrofa): 47 µM/h
IC50 (MCF7 [12]): 2510 nM
SMILES: CCCCCOC(=O)Nc1ccc(COC(=O)N2CO[C@@H]3[C@H](C)O[C@H](O[C@H]4C[C@](O)(C(=O)CO)Cc5c(O)c6c(c(O)c54)C(=O)c4c(OC)cccc4C6=O)C[C@@H]32)cc1
Fold change (MCF7 [1]): >63
IC50 [2]: 316 nM
IC50 [3]: > 1000 nM
IC50 [7]: > 1000 nM
Fold change (MCF7 [8]): >100
Fold change [10]: >6
IC50 [11]: 20 nM
Fold change (MCF7 [13]): 1
IC50 [14]: 631 nM
Fold change (MCF7 [15]): >4
IC50 [16]: 158 nM
IC50 [17]: 12.6 nM
Fold change [18]: >20
IC50 [19]: > 1000 nM
Fold change [20]: > 79
Fold change [21]: >79
Fold change [22]: 1

SMILES: COc1cccc2c1C(=O)c1c(O)c3c(c(O)c1C2=O)C[C@@](O)(C(=O)CO)C[C@@H]3OC1C[C@H](N)[C@H](O)[C@H](C)O1 (single isomer, unassigned) [DOXORUBICIN]
IC50 [3]: 158 nM
IC50 [23]: 200 nM
IC50 [19]: 158 nM

IC50 [24]: 794 nM
IC50 (MCF7 [4]): > 1000 nM
IC50 (MCF7 [27]): 1000 nM
SMILES: O=S(=O)(Nc1ccc(NS(=O)(=O)c2ccc(Cl)cc2)cc1)c1ccc(Cl)cc1
Fold change [25]: >1
Fold change (MCF7 [26]): >1
IC50 [7]: > 1000 nM
